Experiments:
[1] = molecular target: Cyclin-dependent kinase 1/cyclin B1 (Homo sapiens, UniProt P06493+P14635); assay: (§1) Inhibition of CDK1/Cyclin B in human HeLa cell extracts using histone H1 as substrate preincubated for 30 mins before substrate addition measured after 15 mins by autoradiography; type: protein-complex assay; settings: hela
Summary of the method: (§2)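 HeLa cells seeded for 24 h, then given 80 nM paclitaxel in DMEM with 5% newborn calf serum for 12 h. 200 µg extract immunoprecipitated with anti-CDK1 antibody, 6 h at 4 °C, and washed.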

[2] = molecular target: Cyclin-dependent kinase 2/cyclin A (Homo sapiens, UniProt P24941+P20248+P78396); assay: (§3) Inhibition of CDK2/Cyclin A2 in human HeLa cell extracts using histone H1 as substrate preincubated for 30 mins before substrate addition measured after 15 mins by autoradiography; type: protein-complex assay; settings: hela
Summary of the method: (§4)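 CDK2 immunoprecipitated (6 h, 4 °C) from 200 µg extract of HeLa cells seeded 24 h and then given 50 µg/ml etoposide in DMEM with 5% newborn calf serum for 12 h. After washing, kinase preincubated 30 min with 0–200 µM inhibitor.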

[3] = system: HeLa; assay: Cell cycle arrest in human HeLa cells assessed as accumulation at G2 phase at 12.5 uM after 72 hrs by DAPI staining-based FACS analysis (reference value: 13.73%); type: functional
[4] = molecular target: Cyclin-dependent kinase 1/cyclin B1 (Homo sapiens, UniProt P06493); assay: as §1; type: protein-complex assay; summary of the method: as §2
Chain of Cyclin-dependent kinase 1/cyclin B1 (Homo sapiens, UniProt P06493) (P06493 whole entry): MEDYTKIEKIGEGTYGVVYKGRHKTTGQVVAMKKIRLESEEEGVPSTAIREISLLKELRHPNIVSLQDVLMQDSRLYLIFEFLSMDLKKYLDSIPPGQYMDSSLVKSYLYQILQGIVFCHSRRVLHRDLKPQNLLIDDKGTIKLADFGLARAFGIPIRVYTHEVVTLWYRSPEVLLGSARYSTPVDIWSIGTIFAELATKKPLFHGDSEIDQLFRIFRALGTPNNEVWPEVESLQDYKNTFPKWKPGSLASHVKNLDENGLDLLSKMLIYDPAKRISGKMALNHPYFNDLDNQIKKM
Chain of Cyclin-dependent kinase 1/cyclin B1 (Homo sapiens, UniProt P06493) (P14635 whole entry, further chain): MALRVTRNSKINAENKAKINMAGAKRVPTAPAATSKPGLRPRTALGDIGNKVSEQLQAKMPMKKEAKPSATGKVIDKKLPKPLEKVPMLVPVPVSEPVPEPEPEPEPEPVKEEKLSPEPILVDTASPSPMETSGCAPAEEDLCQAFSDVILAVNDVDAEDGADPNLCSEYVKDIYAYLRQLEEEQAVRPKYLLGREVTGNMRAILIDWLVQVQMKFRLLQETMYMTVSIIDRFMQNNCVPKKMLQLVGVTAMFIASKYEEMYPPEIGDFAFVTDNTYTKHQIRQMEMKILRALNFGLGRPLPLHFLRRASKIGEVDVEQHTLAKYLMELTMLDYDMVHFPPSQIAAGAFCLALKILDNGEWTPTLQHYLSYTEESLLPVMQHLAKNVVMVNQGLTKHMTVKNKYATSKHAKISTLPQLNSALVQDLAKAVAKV

[5] = system: HeLa; assay: Cell cycle arrest in human HeLa cells assessed as accumulation at G1/S phase at 12.5 uM after 72 hrs by DAPI staining-based FACS analysis (reference value: 86.27%); type: functional
[6] = system: HeLa; assay: Cell cycle arrest in human HeLa cells assessed as accumulation at G2 phase at 6.25 uM after 72 hrs by DAPI staining-based FACS analysis (reference value: 13.73%); type: functional
[7] = molecular target: Cyclin-dependent kinase 2/cyclin A (Homo sapiens, UniProt P24941); assay: as §3; type: protein-complex assay; summary of the method: as §4
[8] = system: HeLa; assay: Cell cycle arrest in human HeLa cells assessed as accumulation at G1/S phase at 6.25 uM after 72 hrs by DAPI staining-based FACS analysis (reference value: 86.27%); type: functional

Chain of Cyclin-dependent kinase 1/cyclin B1 (Homo sapiens, UniProt P06493+P14635) (P06493 whole entry): as the sequence (P06493 whole entry) above
Chain of Cyclin-dependent kinase 1/cyclin B1 (Homo sapiens, UniProt P06493+P14635) (P14635 whole entry): as the sequence (P14635 whole entry, further chain) above

NC(=O)c1c(-c2ccc(Br)s2)n([C@H]2O[C@@H](CO)[C@@H](O)[C@@H]2O)c2ncnc(N)c12
IC50 [1]: Not Active
IC50 [2]: Not Active

NC(=O)c1c(-c2cccs2)n([C@H]2O[C@@H](CO)[C@@H](O)[C@@H]2O)c2ncnc(N)c12
IC50 [1]: Not Active
IC50 [2]: Not Active

COc1cccc(-c2c(C#N)c3c(N)ncnc3n2[C@H]2O[C@@H](CO)[C@@H](O)[C@@H]2O)c1
IC50 [1]: Not Active
IC50 [2]: Not Active

N#Cc1c(Br)n([C@H]2O[C@@H](CO)[C@@H](O)[C@@H]2O)c2ncnc(N)c12
IC50 [1]: Not Active
IC50 [2]: Not Active

CC(C)(C)c1ccc(-c2c(C#N)c3c(N)ncnc3n2[C@H]2O[C@@H](CO)[C@@H](O)[C@@H]2O)cc1
IC50 [1]: Not Active
IC50 [2]: Not Active

COc1ccc(-c2c(C(N)=O)c3c(N)ncnc3n2[C@H]2O[C@@H](CO)[C@@H](O)[C@@H]2O)cc1
IC50 [1]: Not Active
IC50 [2]: Not Active

Cc1ccc(-c2c(C#N)c3c(N)ncnc3n2[C@H]2O[C@@H](CO)[C@@H](O)[C@@H]2O)cc1
IC50 [1]: Not Active
IC50 [2]: Not Active

N#Cc1c(-c2ccco2)n([C@H]2O[C@@H](CO)[C@@H](O)[C@@H]2O)c2ncnc(N)c12
Activity [3]: 7.26%
IC50 [4]: > 100 µM
Activity [5]: 92.74%
Activity [6]: 14.87%
IC50 [7]: 4.8 µM
Activity [8]: 85.13%

N#Cc1c(-c2ccc(Br)cc2)n([C@H]2O[C@@H](CO)[C@@H](O)[C@@H]2O)c2ncnc(N)c12
IC50 [1]: Not Active
IC50 [2]: Not Active

NC(=O)c1c(Br)n([C@H]2O[C@@H](CO)[C@@H](O)[C@@H]2O)c2ncnc(N)c12 [XYLOCYDINE]
IC50 [4]: 0.0014 µM
IC50 [7]: 0.061 µM

N#Cc1c(-c2ccc(Br)s2)n([C@H]2O[C@@H](CO)[C@@H](O)[C@@H]2O)c2ncnc(N)c12
Activity [3]: 0.22%
IC50 [4]: > 100 µM
Activity [5]: 99.79%
Activity [6]: 13.17%
IC50 [7]: 55 µM
Activity [8]: 86.83%

NC(=O)c1c(-c2ccco2)n([C@H]2O[C@@H](CO)[C@@H](O)[C@@H]2O)c2ncnc(N)c12
IC50 [1]: Not Active
IC50 [2]: Not Active

N#Cc1c(-c2ccc[nH]2)n([C@H]2O[C@@H](CO)[C@@H](O)[C@@H]2O)c2ncnc(N)c12
IC50 [1]: Not Active
IC50 [2]: Not Active

N#Cc1c(-c2cccc(Br)c2)n([C@H]2O[C@@H](CO)[C@@H](O)[C@@H]2O)c2ncnc(N)c12
IC50 [1]: Not Active
IC50 [2]: Not Active

COc1cccc(-c2c(C(N)=O)c3c(N)ncnc3n2[C@H]2O[C@@H](CO)[C@@H](O)[C@@H]2O)c1
IC50 [1]: Not Active
IC50 [2]: Not Active

NC(=O)c1c(-c2ccc(Br)cc2)n([C@H]2O[C@@H](CO)[C@@H](O)[C@@H]2O)c2ncnc(N)c12
IC50 [1]: Not Active
IC50 [2]: Not Active

Cc1ccc(-c2c(C(N)=O)c3c(N)ncnc3n2[C@H]2O[C@@H](CO)[C@@H](O)[C@@H]2O)cc1
IC50 [1]: Not Active
IC50 [2]: Not Active

NC(=O)c1c(-c2cccc(Br)c2)n([C@H]2O[C@@H](CO)[C@@H](O)[C@@H]2O)c2ncnc(N)c12
IC50 [1]: Not Active
IC50 [2]: Not Active

NC(=O)c1c(-c2ccc[nH]2)n([C@H]2O[C@@H](CO)[C@@H](O)[C@@H]2O)c2ncnc(N)c12
IC50 [1]: Not Active
IC50 [2]: Not Active

CC(C)(C)c1ccc(-c2c(C(N)=O)c3c(N)ncnc3n2[C@H]2O[C@@H](CO)[C@@H](O)[C@@H]2O)cc1
IC50 [1]: Not Active
IC50 [2]: Not Active

N#Cc1c(-c2cccs2)n([C@H]2O[C@@H](CO)[C@@H](O)[C@@H]2O)c2ncnc(N)c12
Activity [3]: 0.13%
IC50 [4]: > 100 µM
Activity [5]: 99.87%
Activity [6]: 3.7%
IC50 [7]: 4.6 µM
Activity [8]: 96.3%

COc1ccc(-c2c(C#N)c3c(N)ncnc3n2[C@H]2O[C@@H](CO)[C@@H](O)[C@@H]2O)cc1
IC50 [1]: Not Active
IC50 [2]: Not Active

Source: ChEMBL document CHEMBL1921796, “Synthesis of 6-(het) ary Xylocydine analogues and evaluating their inhibitory activities of CDK1 and CDK2 in vitro” (Bioorg Med Chem, 2011)
